Measurements gathered from unrelated publications.
Compare with care: the assays were run in different laboratories.
KDR: Vascular endothelial growth factor receptor 2 (KDR, Homo sapiens, UniProt P35968)
PADI1: Protein-arginine deiminase type-1 (PADI1, Homo sapiens, UniProt Q9ULC6)
CDK16: Cyclin-dependent kinase 16 (CDK16, Homo sapiens, UniProt Q00536)
ATAD2 bromodomain: ATPase family AAA domain-containing protein 2, bromodomain (ATAD2, Homo sapiens, UniProt Q6PL18)

| SMILES | target | test | system | setting | measurement | value |
| --- | --- | --- | --- | --- | --- | --- |
| COc1ccc(NC(=O)c2c(Nc3ccccc3)sc(C(=O)NN=Cc3ccc(Cl)cc3)c2NC(C)=O)cc1 | KDR | enzyme activity, inhibitor | – | 0.1 µM | remaining activity | 88.3% |
| N=C(CCl)NCCC[C@H](NC(=O)c1ccccc1C(=O)O)c1nn[nH]n1 | PADI1 | enzyme activity, inhibitor | – | – | kinact/KI | 1370 M⁻¹ s⁻¹ |
| Cc1ccc(C(=O)Nc2ccc(CN3CCN(C)CC3)c(C(F)(F)F)c2)cc1C#Cc1cnc2cccnn12 | Phosphatidylinositol 4,5-bisphosphate 3-kinase catalytic subunit alpha isoform (PIK3CA, Homo sapiens, UniProt P42336, H1047L) | enzyme activity, inhibitor | – | 23.5 nM | remaining activity | 70% |
| NCCCC[C@H](NC(=O)[C@@H]1CCCN1C(=O)[C@@H]1CSSC[C@H](NC(=O)CNC(=O)CNC(=O)CN)C(=O)N[C@@H](Cc2ccc(O)cc2)C(=O)N[C@@H](Cc2ccccc2)C(=O)N[C@@H](CCC(N)=O)C(=O)N[C@@H](CC(N)=O)C(=O)N1)C(=O)NCC(N)=O | Vasopressin V1a receptor (AVPR1A, Homo sapiens, UniProt P37288) | calcium signal, agonist | CHO-S | – | Emax | 41% |
| N=C(CF)NCCC[C@H](NC(=O)c1ccccc1)c1nn[nH]n1 | PADI1 | enzyme activity, inhibitor | – | – | kinact/KI | 5.75 M⁻¹ s⁻¹ |
| COc1ccc(C=NNC(=O)c2sc(Nc3ccccc3)c(C(=O)Nc3ccc(OC)cc3)c2NC(C)=O)cc1 | KDR | enzyme activity, inhibitor | – | 10 nM | remaining activity | 96% |
| CC(C)(C)n1nnc([C@H](CCCNC(=N)CF)NC(=O)c2ccc(-c3ccccc3)cc2)n1 | PADI1 | enzyme activity, inhibitor | – | – | kinact/KI | 14.4 M⁻¹ s⁻¹ |
| COc1ccc(NC(=O)c2c(Nc3ccccc3)sc(C#N)c2NC(=O)CNc2ccc(Br)cc2)cc1 | KDR | enzyme activity, inhibitor | – | 10 nM | remaining activity | 93% |
| N=C(CCl)NCCC[C@H](NC(=O)c1ccc(-c2ccccc2)cc1)c1nn[nH]n1 | PADI1 | enzyme activity, inhibitor | – | – | kinact/KI | 51.7 M⁻¹ s⁻¹ |
| COc1ccc(NC(=O)c2c(Nc3ccccc3)sc(C#N)c2NC(=O)CNc2ccc([N+](=O)[O-])cc2)cc1 | KDR | enzyme activity, inhibitor | – | 100 µM | remaining activity | 68.8% |
| NC(=O)[C@H](CCCN=C(N)N)NC(=O)c1ccccc1 | PADI1 | enzyme activity, substrate | – | – | Km | 160 µM |
| CN(C)C1CCN(CC#Cc2nn(C3CCCC3)c3nc(NCc4ccccc4)ncc23)C1 (stereo not shown) | Dual specificity mitogen-activated protein kinase kinase 1 (MAP2K1, Homo sapiens, UniProt Q02750) | enzyme activity, inhibitor, FRET | – | 1 µM | inhibition | 9% |
| O=C(O)c1ccc2c(c1)nc(NCCc1cccc(Cl)c1)c1ncncc12 | Dual specificity tyrosine-phosphorylation-regulated kinase 2 (DYRK2, Homo sapiens, UniProt Q92630) | enzyme activity, inhibitor, radiometric | – | 1 µM | remaining activity | 76% |
| Nc1ncnc2occ(-c3ccc(NC(=O)Nc4cc(C(F)(F)F)ccc4F)cc3)c12 | Phosphatidylinositol 5-phosphate 4-kinase type-2 beta (PIP4K2B, Homo sapiens, UniProt P78356) | enzyme activity, inhibitor | – | 20 µM | remaining activity | 100% |
| Cn1c2c(Cl)c(Cl)ccc2c2cc(N)[nH]c(=O)c21 | CDK16 | thermal stability, DSF | – | 10 µM | ΔTm | 0.3 °C |
| COc1ccc(NC(=O)c2c(Nc3ccccc3)sc(C(=O)NN=Cc3ccc(OC)c(O)c3)c2NC(C)=O)cc1 | KDR | enzyme activity, inhibitor | – | 10 nM | remaining activity | 99% |
| CC1(C)NC(=O)c2[nH]c3c(Cl)c(Cl)ccc3c2C1C#N (stereo not shown) | CDK16 | thermal stability, DSF | – | 10 µM | ΔTm | 0.4 °C |
| Oc1ccc(-c2nc(-c3ccncc3)c(-c3ccc(F)cc3)[nH]2)cc1 | ATAD2 bromodomain | thermal stability, DSF | – | 10 µM | ΔTm | 0.05 °C |
| NS(=O)(=O)c1ccc(Nc2nc(-c3ccc(F)cc3)c3ccccc3n2)cc1 | ATPase family AAA domain-containing protein 2 (ATAD2, Homo sapiens, UniProt Q6PL18) | binding, competition with immobilised ligand | – | 1 µM | remaining binding | 85% |
| N=C(CF)NCCC[C@H](NC(=O)c1ccc(-c2ccccc2)cc1)c1nn[nH]n1 | PADI1 | enzyme activity, inhibitor | – | – | kinact/KI | 13.7 M⁻¹ s⁻¹ |
| COc1ccc(NC(=O)c2c(Nc3ccccc3)sc(C#N)c2NC(=O)CNc2ccc(Cl)cc2)cc1 | KDR | enzyme activity, inhibitor | – | 1 µM | remaining activity | 41.1% |
| Cc1cnc(Nc2ccc(OCCN3CCCC3)cc2)nc1Nc1cccc(S(=O)(=O)NC(C)(C)C)c1 | ATAD2 bromodomain | thermal stability, DSF | – | 10 µM | ΔTm | -0.25 °C |
| CC[C@H]1OC(=O)[C@H](C)[C@@H](O[C@H]2C[C@@](C)(OC)[C@@H](O)[C@H](C)O2)[C@H](C)[C@@H](O[C@@H]2O[C@H](C)C[C@H](N(C)C)[C@H]2O)[C@](C)(O)C[C@@H](C)C(=O)[C@H](C)[C@@H](O)[C@]1(C)O | Motilin receptor (MLNR, Homo sapiens, UniProt O43193) | inositol phosphate, agonist, TR-FRET | AD293 | – | Emax | 100% |
| COc1ccc(NC(=O)c2c(Nc3ccccc3)sc(C(=O)NN=Cc3cc(OC)c(OC)c(OC)c3)c2NC(C)=O)cc1 | KDR | enzyme activity, inhibitor | – | 0.1 µM | remaining activity | 95.4% |
| CC(C)(C)n1nnc([C@H](CCCNC(=N)CCl)NC(=O)c2ccccc2)n1 | PADI1 | enzyme activity, inhibitor | – | – | kinact/KI | 52.4 M⁻¹ s⁻¹ |
